Source: ChEMBL document CHEMBL1129741, “Synthesis and hypolipidemic activities of novel 2-[4-[diethoxyphosphoryl)methyl]phenyl]quinazolines and 4(3H)-quinazolinones” (J Med Chem, 1996)

How the values were obtained:
Rattus norvegicus [1] = assay: Effect on change in plasma triglycerides (TG) in triton-induced hyperlipidemic rats after peroral administration of 100 mg/kg.; format: functional; details: route oral
Rattus norvegicus [2] = assay: Effect on change in total cholesterol (TC) in triton-induced hyperlipidemic rats after peroral administration of 100 mg/kg.; format: functional; details: route oral
[3] = Partition coefficient (logP) (HPLC); format: physicochemical; details: octanol/water
In short: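 Apparent log P* was estimated from reverse-phase HPLC retention time against methyl, ethyl, n-propyl, n-butyl and n-hexyl benzoate standards. Column was C18 at 40 °C with mobile phase CH3OH/0.05 M […] pH 7.4 at 1.0 mL/min, and detection was UV at 230 nm.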

Rattus norvegicus [4] = assay: Effect on change in plasma triglycerides (TG) in triton-induced hyperlipidemic rats after po administration of 10 mg/kg; format: functional
Rattus norvegicus [5] = assay: Effect on change in total cholesterol (TC) in triton-induced hyperlipidemic rats after po administration of 10 mg/kg; format: functional

logP [3] | Structure (SMILES) | Change (Rattus norvegicus [1]) | Change (Rattus norvegicus [2]) | Change (Rattus norvegicus [4]) | Change (Rattus norvegicus [5])
4.88 | CC(C)OP(=O)(Cc1ccc(-c2nc3ccc(Br)cc3c(=O)n2C)cc1)OC(C)C | <-37% | -11% |  | 
4.51 | CCOP(=O)(Cc1ccc(-c2nc(OC)c3cc(OC)c(OC)cc3n2)cc1)OCC | <-86% | <-60% |  | 
2.55 | CCOP(=O)(Cc1ccc(-c2nc(O)c3ccccc3n2)cc1)OCC |  |  |  | 
5.61 | COc1nc(-c2ccc(CP(=O)(OC)OC)cc2)nc2ccc(Br)cc12 | -9% | -9% |  | 
2.6 | COc1cc2nc(-c3ccc(CP(=O)(OC)OC)cc3)nc(O)c2cc1OC | -11% | -18% |  | 
5.13 | CCOP(=O)(Cc1ccc(-c2nc(OC)c3c(F)cccc3n2)cc1)OCC | -28% | -25% |  | 
3.75 | COc1cc2nc(-c3ccc(CP(=O)(OC)OC)cc3)nc(OC)c2cc1OC | <-52% | <-48% |  | 
7.67 | CCOP(=O)(Cc1ccc(-c2nc(Oc3ccccc3)c3cc(Br)ccc3n2)cc1)OCC | <16% | 4% |  | 
5.53 | COc1cc2nc(-c3ccc(CP(=O)(OC(C)C)OC(C)C)cc3)nc(OC)c2cc1OC | <-81% | < -60% |  | 
7.01 | CCOc1nc(-c2ccc(CP(=O)(OCC)OCC)cc2)nc2ccc(Br)cc12 | <-29% | -14% |  | 
5.26 | CCOP(=O)(Cc1ccc(-c2nc(OC)c3ccccc3n2)cc1)OCC | -5% | 56% |  | 
6.37 | CCOP(=O)(Cc1ccc(-c2nc(OC)c3cc(Br)ccc3n2)cc1)OCC | 2% | 1% |  | 
3.36 | CCOP(=O)(Cc1ccc(-c2nc(O)c3cc(OC)c(OC)cc3n2)cc1)OCC | -37% | <-22% |  | 
2.65 | COc1cc2nc(-c3ccc(CP(=O)(OC)OC)cc3)n(C)c(=O)c2cc1OC | <-41% | <-27% |  | 
4.09 | CCOP(=O)(Cc1ccc(-c2nc3ccc(Br)cc3c(=O)n2C)cc1)OCC | <-35% | <-16% |  | 

Further lines, the molecule ahead of its results:

Structure (SMILES) | logP [3] | Change (Rattus norvegicus [1]) | Change (Rattus norvegicus [2]) | Change (Rattus norvegicus [4]) | Change (Rattus norvegicus [5])
CCOP(=O)(Cc1ccc(-c2nc3ccc(Br)cc3c(=O)n2CC)cc1)OCC |  | <-42% | <-29% |  | 
CCOP(=O)(Cc1ccc(-c2nc3ccc(Br)cc3c(=O)n2CC(=O)O)cc1)OCC |  | 13% | 5% |  | 
CCOP(=O)(Cc1ccc(-c2nc(O)c3c(F)cccc3n2)cc1)OCC | 3.13 | -8% | -8% |  | 
CCOP(=O)(Cc1ccc(-c2nc(OCc3ccc(Br)cc3F)c3cc(Br)ccc3n2)cc1)OCC |  | -4% | <-12% |  | 
CCOP(=O)(Cc1ccc(-c2nc3cc(OC)c(OC)cc3c(=O)n2Cc2ccccc2)cc1)OCC | 4.49 | <-85% | <-60% | < -30% | < -15%
CCOP(=O)(Cc1ccc(-c2nc3cccc(F)c3c(=O)n2C)cc1)OCC | 3.18 | -12% | <-15% |  | 
C=CCn1c(-c2ccc(CP(=O)(OCC)OCC)cc2)nc2cc(OC)c(OC)cc2c1=O |  |  |  | <-61% | <-41%
C=CCOc1nc(-c2ccc(CP(=O)(OCC)OCC)cc2)nc2cc(OC)c(OC)cc12 |  | <-71% | <-35% |  | 
CCOP(=O)(Cc1ccc(-c2nc3ccc(Br)cc3c(=O)n2Cc2ccc(Br)cc2F)cc1)OCC |  | -16% | -1% |  | 
CCOP(=O)(Cc1ccc(-c2nc(OCc3ccccc3)c3cc(OC)c(OC)cc3n2)cc1)OCC |  | <-40% | <-21% |  | 
C=CCOc1nc(-c2ccc(CP(=O)(OCC)OCC)cc2)nc2ccc(Br)cc12 |  | -18% | -2% |  | 
CCOP(=O)(Cc1ccc(-c2nc3ccccc3c(=O)n2C)cc1)OCC | 3.29 | <31% | 38% |  | 
COc1cc2nc(-c3ccc(CP(=O)(OC(C)C)OC(C)C)cc3)n(C)c(=O)c2cc1OC | 4.2 | <-81% | <-58% | -8% | -4%
CCOP(=O)(Cc1ccc(-c2nc3cc(OC)c(OC)cc3c(=O)n2C)cc1)OCC | 3.41 | <-86% | <-51% | -21% | -11%
COc1cc2nc(-c3ccc(CP(=O)(OC(C)C)OC(C)C)cc3)nc(O)c2cc1OC | 4.38 | -32% | <-35% |  | 
CCOP(=O)(Cc1ccc(-c2nc3ccc(Br)cc3c(=O)n2Cc2ccccc2)cc1)OCC | 5.17 | <-54% | <-34% |  | 
CCOP(=O)(Cc1ccc(-c2nc(OCC(=O)O)c3cc(Br)ccc3n2)cc1)OCC |  | -2% | -14% |  | 
C=CCn1c(-c2ccc(CP(=O)(OCC)OCC)cc2)nc2ccc(Br)cc2c1=O |  | <-43% | <-25% |  | 
CCOP(=O)(Cc1ccc(C(=O)Nc2ccc(Br)cc2C#N)cc1)OCC [IBROLIPIM] | 3.21 | < -85% | < -69% | -54% | -27%
